Measured values: PubChem BioAssay AID720508 (The Scripps Research Institute Molecular Screening Center, 2013)
Hit rate of the full screen: of about 370,000 compounds, about 500 (0.14%) were called active.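 The calls were made as follows: active = inhibition above the mean of compounds falling within the control limits plus 3 SD of them (cut at about 14% in these data); inactive = the rest.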 Only a selection was taken, and actives are over-represented in it overall.

Each molecule was assayed against Fibrinogen beta chain (Homo sapiens) (UniProt P02675) (assay: inhibitors of Tn7 peptide binding to fibrin DD(E), primary screen, biochemical, fluorescence polarization, human fibrin, Tn7 probe (AID 720508;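 also: 0% = plate median of compound wells and 100% = 10 µM Aha-Tn7 peptide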)). Settings: FP displacement of FITC-Tn7 peptide from fibrin DD(E); at 8.3 µM; hits give high values; 0% = median of compound wells per plate.
Fibrinogen beta chain (Homo sapiens), sequence (P02675 whole entry, looked up): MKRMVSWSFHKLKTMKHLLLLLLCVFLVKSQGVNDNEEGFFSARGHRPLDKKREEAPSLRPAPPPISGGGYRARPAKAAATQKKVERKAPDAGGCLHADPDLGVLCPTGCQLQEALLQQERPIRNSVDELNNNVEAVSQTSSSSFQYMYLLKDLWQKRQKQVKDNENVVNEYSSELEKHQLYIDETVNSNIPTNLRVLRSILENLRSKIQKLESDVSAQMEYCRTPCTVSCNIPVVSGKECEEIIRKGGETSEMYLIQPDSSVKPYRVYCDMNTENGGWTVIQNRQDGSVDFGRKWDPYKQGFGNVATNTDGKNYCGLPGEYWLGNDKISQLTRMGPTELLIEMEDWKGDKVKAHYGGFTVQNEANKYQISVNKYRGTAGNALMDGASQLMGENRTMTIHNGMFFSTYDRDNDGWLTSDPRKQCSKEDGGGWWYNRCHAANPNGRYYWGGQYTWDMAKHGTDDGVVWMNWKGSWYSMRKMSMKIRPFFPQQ
Outline: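 Assay system: Fibrin-DD(E) protein isolated from polymerized human fibrin clots; read-out basis: percent inhibition; medium: Tris/NaCl/CaCl2 buffer, pH 7.8; signal: FP measurement; incubation: 10 min plus 3 h, room temperature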

inhibition, inactive:
C[N+]1(CCNC(=O)/C=N/O)CCCCC1 1.46%
Cc1ccc(CN2CCN(Cc3ccc(OCCO)cc3)CC2CCO)o1 (stereo not given) 7.01%
C=CCOc1c2ccc(C(=O)N(CC)c3ccc(OC)cc3)cc2nn1C 1.93%
COc1ccc(NC(=O)CN(C)C(=O)c2cccc(S(=O)(=O)N3CCN(c4ccccc4)CC3)c2)cc1 -8.03%
CCN(CC)C(=O)CSC(Nc1cccc(F)c1)=C(C#N)C#N 2.96%
N#Cc1cccc(CN2CCC(=O)N(CCO)CC2)c1 7.16%
Cc1cc(C)n2c(Nc3c(C)cccc3C)c(CCc3ccccc3)nc2n1 10.1%
CCC(=O)Nc1cccc(C2=NOC3(C2)C[C@@H](C(N)=O)N(C(=O)c2cc([N+](=O)[O-])cc([N+](=O)[O-])c2C)C3)c1 (stereo not given in full) -4.25%
COc1ccc(C(C(=O)NC2CCCCC2)N(C(=O)Cc2c[nH]c3ccccc23)c2ccccc2)cc1OC (stereo not given) 2.39%
COC(=O)c1sccc1NC(=O)CSc1ccccc1NS(=O)(=O)c1cc(Cl)ccc1Cl 0.88%
COc1ccc(OCCCC(=O)Nc2cccc(S(=O)(=O)N3CCCCCC3)c2)cc1 6.07%
COC(=O)[C@]12CCCCC=C1N(Cc1ccc(Cl)cc1Cl)C(=O)[C@H](CC(=O)NCc1cccc3ccccc13)C2 -3.23%
COc1ccccc1/C=C/C(=O)OCC(=O)NC1CCCCCC1 8.08%
O=C(CCNS(=O)(=O)c1cccs1)N1CCN(c2ccc(F)cc2)CC1 3.48%
O=C(Cn1cnc2c(nnn2Cc2ccc(F)cc2)c1=O)NCc1ccc2c(c1)OCO2 -1.63%
CCOc1ccc(NC(=O)CCS(=O)(=O)c2ccc3c(c2)CCCN3C(=O)CC)cc1 -5.9%
CC12CCC(C(=O)N(CCC#N)CCC#N)(CC1=O)C2(C)C (stereo not given) 1.78%
Clc1ccc(CN2CCCCCC2)cc1Cl 1.42%
COC(=O)CNC(=O)C(CCSC)NC(C)=O (stereo not given) 3.11%
OCC1(Cc2ccccc2C(F)(F)F)CCN(Cc2ccncc2)CC1 -3.68%
COc1cccc(N2CC(NC(=O)c3ccc4ccccc4c3)CC2=O)c1 (stereo not given) 6.86%
CCCc1nc2c3ccccc3ccn2c1Cc1ccccc1C(F)(F)F 6.59%
CC1(C)CC(=O)c2sc(N)nc2C1 -0.75%
CCc1nc2c(OCc3ccc(F)c(F)c3)cccn2c1N(C)C(=O)c1ccco1 7.1%
CC(Sc1ccc(S(=O)(=O)N2CCN(C)CC2)cn1)C(=O)NC1CCCC(C)C1C (stereo not given) 4.47%
CC(C)c1nnc(NC(=O)CCC(=O)N2CCN(c3cccc(Cl)c3)CC2)s1 3.33%
C=CCOc1ccc(/C=C/C(=O)OCC(=O)NC2CCCCCC2)cc1 0.53%
N#CCCN1CCN(S(=O)(=O)c2ccc(S(=O)(=O)N3CCCC3)cc2)CC1 3.06%
CC(Oc1ccccc1)C(=O)Nc1oc(-c2ccco2)c(-c2ccco2)c1C#N (stereo not given) 2.07%
Cc1ccc(-n2c(SCC(=O)Nc3cccc4ccccc34)nnc2-c2ccccn2)cc1 1.64%
COc1ccc(NC2CC(=O)N(C)C2=O)cc1 (stereo not given) 0.3%
Cc1cc(C)c2cc(CN(Cc3cccs3)Cc3nnnn3CC3CCCO3)c(=O)[nH]c2c1 (stereo not given) -1.42%
N#Cc1nc(Cc2cccc3ccccc23)oc1NCc1ccc2c(c1)OCO2 4.95%
Oc1ccccc1-c1cc(-c2ccc(Cl)cc2)n[nH]1 -0.94%
CC1CC1C(=O)OCC(=O)c1c(N)n(C)c(=O)n(C)c1=O (stereo not given) -2.99%
Cc1ccc(NS(=O)(=O)c2ccc3c(c2)NC(=O)CO3)cc1 2.86%
CN(C(=O)CSc1nc(C2CC2)nc2ccccc12)c1nc(-c2ccccc2)cs1 -7.43%
NNC(=O)CNC(c1ccccc1)c1cc(Cl)ccc1NC(=O)c1ccccc1 (stereo not given) 2.82%
CCCCOC(=O)NCN1C(=O)C2C3C=CC(C3)C2C1=O (stereo not given) 12.4%
CCCC(=O)N1CCC(CCC(=O)NC2CC2)CC1 -7.44%
COC(=O)[C@]12CCCCC=C1N(Cc1ccco1)C(=O)[C@H](CC(=O)NCC1CCCCC1)C2 6.36%
O=C(c1ccc(OC2CCN(C(=O)c3cccnc3)CC2)cc1)N1CCCCCC1 3.65%
NC(=O)c1cc(S(=O)(=O)N2CCCC2)ccc1OCc1ccc(F)cc1 0.91%
Nc1nc(Br)c2ccccc2c1-c1ccc(F)cc1 -1.53%
O=S(=O)(c1ccc(-c2ccno2)s1)N1CCCCC1 -8.93%
O=C(Nc1cccc(C(=O)NC2CC2)c1)c1ccc(F)c(S(=O)(=O)N2CCOCC2)c1 6.51%
COc1ccc(NC(=O)NNC(=O)COc2cc(C)c(Cl)c(C)c2)c(OC)c1 -5.88%
C=CCOc1cccc(C2C(C(=O)c3ccc(C)o3)=C(O)C(=O)N2CCN2CCOCC2)c1 (stereo not given) 0.33%
COc1cccc(NC(=O)CN(C)CC(=O)c2c(N)n(Cc3ccccc3)c(=O)n(C)c2=O)c1 -1.38%
O=S1(=O)c2c(cccc2N2CC[C@H](O)C2)O[C@@H]2CCN1C2 4.53%
O=C(NCc1ccco1)C1CCCN1S(=O)(=O)c1ccccc1C(F)(F)F (stereo not given) -1.12%
CN(C(=O)C1CCN(c2ncnc3c2nc2n3CCCCC2)CC1)C1CCCCC1 -2.26%
CCOC(=O)N1CCC(=NNC(N)=O)CC1 0.3%
CC(C)NC(=O)C1(C)CCCCN1Cc1cccc(C(F)(F)F)c1 (stereo not given) 1.37%
CCC(c1ccc(NC(=O)OC(C)(C)C)cc1)c1cc(OC)cc(OC)c1 (stereo not given) -0.44%
Brc1ccc(-c2nn[nH]n2)cc1 -4.35%
COc1cc(C(=S)NC2CCCCC2)ccc1O 2.78%
CCC(C(=O)OC)n1cnc2c(oc3ccccc32)c1=O (stereo not given) 6.68%
C=CCn1c(SCC(=O)c2c(N)n(C)c(=O)n(C)c2=O)nc2sc(CC)cc2c1=O 3.02%
CC(C)(C)c1ccccc1NC(=O)CN1C(=O)NC2(CCCC2)C1=O -0.76%
O=C1NC(=Nc2ccc(Cl)cc2)SC1Cc1cccc(Cl)c1Cl (stereo not given) 0.11%
O=C(NCc1ccc(F)cc1F)[C@@H]1CCCN1C(=O)[C@@H]1CCCN1C(=O)c1cccc(Cl)c1 -9.38%
COc1cc2nc(CN(C)Cc3ccc(F)cc3)[nH]c(=O)c2cc1OC -5.44%
Cc1ccc(S(=O)(=O)N2CCC(C(=O)NCCC3=CCCCC3)CC2)cc1C 0.25%
CC(=O)CC(CC(=O)NC1CCCCC1)c1ccccc1 (stereo not given) 4.93%
N#Cc1cccc(CSc2ncnc(N)n2)c1 -4.53%

inhibition, active:
C#CCNc1ccc(C(=O)OCC)cc1 26.2%
O=C(Nc1ccon1)c1sc2ccccc2c1Cl 15.2%
CN1C(=O)c2cccc3c(N)ccc(c23)C1=O 24.4%
COc1cccc(N2CC(NS(=O)(=O)c3cccs3)CC2=O)c1 (stereo not given) 15.4%
Cc1nnc2n1N=C(c1ccc3c(c1)NC(=O)CO3)CS2 15.4%
COc1cc(C(=S)N2CCOCC2)ccc1O 14.7%
CC(C)(C)c1cc(CN2CCN(CCC#N)CC2)cc(C(C)(C)C)c1O 13.8%
COc1ccc(-c2nc(CCNC(=O)c3ccc(Br)o3)cs2)cc1 16.8%
O=C(COC(=O)/C=C/c1ccc(OC(F)F)cc1)NC1CCCCC1 13.9%
